Experimental data: ChEMBL document CHEMBL1149704, “Virtual screening application of a model of full-length HIV-1 integrase complexed with viral DNA” (Bioorg Med Chem Lett, 2007)

Key:
[1] = target: T1, Human immunodeficiency virus type 1 integrase (Human immunodeficiency virus 1, UniProt Q7ZJM1); test: Inhibition of HIV1 integrase strand transfer activity
Procedure, shortened: (§1)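 Hits from the electrochemiluminescent screen were confirmed in a gel-based assay with Mg2+. IC50 values were determined separately for 3'-processing and strand transfer.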

[2] = target: T1, Human immunodeficiency virus type 1 integrase; test: Inhibition of HIV1 integrase by BioVeris assay
Procedure, shortened: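 Electrochemiluminescent high-throughput screen measuring HIV-1 integrase strand transfer in the presence of Mg2+, with ruthenium-labelled reagents.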

[3] = target: T1, Human immunodeficiency virus type 1 integrase; test: Inhibition of HIV1 integrase 3' processing activity; procedure, shortened: as §1

T1 sequence (Q7ZJM1 whole entry): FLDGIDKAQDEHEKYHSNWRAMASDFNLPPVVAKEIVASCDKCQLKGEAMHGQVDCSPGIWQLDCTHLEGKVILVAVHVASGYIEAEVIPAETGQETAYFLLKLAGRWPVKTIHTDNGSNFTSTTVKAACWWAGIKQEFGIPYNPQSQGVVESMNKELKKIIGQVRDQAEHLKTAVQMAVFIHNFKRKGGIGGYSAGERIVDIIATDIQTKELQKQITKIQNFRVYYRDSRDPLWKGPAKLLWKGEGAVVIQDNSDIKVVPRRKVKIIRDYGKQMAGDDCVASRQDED

| IC50 [1] [µM] | IC50 [2] [µM] | IC50 [3] [µM] | Compound |
| --- | --- | --- | --- |
| 49 | 113 | 65 | C=C(NNC(=O)C1CC1c1ccccc1)c1cccc(NC(=O)C2CCCCC2C(=O)O)c1 (stereo unspecified) |
| 70 | 141 | 120 | C=C(NNC(=O)c1c[nH]c2ccccc12)c1cccc(NC(=O)CCCC(=O)O)c1 |
|  | 670 | 295 | CC(C)n1nc(C(=O)NN/C(=C/CC(=O)O)c2ccc(Br)cc2)c2ccccc2c1=O |
| 114 | 292 | 204 | C=C(NNC(=O)Cc1ccc(O)cc1)c1ccc(NC(=O)CCC(=O)O)cc1 |
| 57 | 121 | 87 | Cc1n[nH]c(O)c1C(c1ccc(-c2ccc(Cl)c(C(=O)O)c2)o1)c1c(O)n[nH]c1C |

The remaining lines, values behind:

| Compound | IC50 [1] [µM] | IC50 [2] [µM] | IC50 [3] [µM] |
| --- | --- | --- | --- |
| C=C(NNC(=O)C(C)Oc1ccccc1Cl)c1cccc(NC(=O)C2CCCCC2C(=O)O)c1 (stereo unspecified) | > 333 | 182 | > 333 |
| O=C(O)COc1ccccc1/C=N/NC(=O)CSc1nc2ccccc2[nH]1 | 120 | 780 | 155 |
| Cc1[nH]nc(O)c1CC(=O)N/N=C/c1ccccc1OCC(=O)O | 54 | 580 | 121 |
| O=C(O)CCC(=O)Nc1ccccc1-c1ccccc1NC(=O)CCC(=O)O | > 333 | 37 | > 333 |
